Experimental data from ChEMBL document CHEMBL3596114, “SAR refinement of antileishmanial N(2),N(4)-disubstituted quinazoline-2,4-diamines” (Bioorg Med Chem, 2015).

Columns and labels:
Leishmania donovani [1] = assay: Antileishmanial activity against […] forms of beta-lactamase expressing Leishmania donovani MHOM/ET/67/L82 infected in CD-1 mouse peritoneal macrophages assessed as inhibition of beta-lactamase activity after 3 days by spectrophotometer assay; assay type: functional, organism-based; settings: MHOM/ET/67/L82, 72 h
Method in brief: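 Intracellular L. donovani assay in macrophages run by an earlier method, with amphotericin B as the control drug. EC50 is the mean ± standard deviation of at least three independent experiments. Where a mean could not be obtained, the value comes from at least two determinations.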

[2] = Cytotoxicity against mouse J774A.1 cells assessed as inhibition of cell viability after 72 hrs by MTT assay; assay type: cell-based; settings: J774.A1, 72 h
Method in brief: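 J774A.1 murine macrophages were grown in RPMI with 10% FBS and penicillin/streptomycin at 37 °C, 5% CO2, and plated at 5 × 10^3 cells/well with serial compound dilutions for 72 h. MTT was added for 2 h, then cells were lysed with 10% SDS in 50% DMF for 3–5 h and read at 570 nm. EC50 came from a four-parameter fit, at least three independent experiments, podophyllotoxin control.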

[3] = Selectivity index, ratio of EC50 for mouse J774A.1 cells to EC50 for of beta-lactamase expressing Leishmania donovani MHOM/ET/67/L82 infected in CD-1 mouse peritoneal macrophages
[4] = AUC in Swiss-Webster mouse plasma at 10 mg/kg, ip by UPLC-MS/MS analysis; assay type: ADME, organism-based
Method in brief: (§1)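 Male Swiss Webster mice (20–25 g) got a single ip dose of 10 mg/kg in DMSO/PEG400/ethanol/water (0.5:5:1:3.5, v/v). Blood was drawn at 0.25–12 h, n = 3 per time point, and plasma was extracted with methanol-water plus internal standard. Samples were run by UPLC-MS/MS in SRM positive mode (calibration 0.025–25 μM). AUC, Cmax, Tmax, terminal t1/2 and Vz/F came from noncompartmental analysis.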

[5] = Half-life in Swiss-Webster mouse plasma at 10 mg/kg, ip by UPLC-MS/MS analysis; assay type: ADME, organism-based; method in brief: as §1
Plasma = assay: Cmax in Swiss-Webster mouse plasma at 10 mg/kg, ip by UPLC-MS/MS analysis; assay type: ADME, organism-based; parameters: dose 10 mg/kg, route intraperitoneal; settings: in vivo; method in brief: as §1
Liver [6] = assay: Cmax in Swiss-Webster mouse liver at 10 mg/kg, ip after 4 hrs by UPLC-MS/MS analysis; assay type: ADME, organism-based; parameters: dose 10 mg/kg, route intraperitoneal; settings: in vivo
Method in brief: (§2)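 Male Swiss Webster mice got a single 10 mg/kg ip dose in DMSO/PEG400/ethanol/water vehicle. Liver and spleen were excised at 4 and 12 h, rinsed, frozen and homogenized in water (liver 3-fold, spleen 4-fold dilution). Tissue concentrations were measured by UPLC-MS/MS (calibration 0.025–25 μM), triplicate determinations.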

Spleen = assay: Cmax in Swiss-Webster mouse spleen at 10 mg/kg, ip after 4 hrs by UPLC-MS/MS analysis; assay type: ADME, organism-based; parameters: dose 10 mg/kg, route intraperitoneal; settings: in vivo; method in brief: as §2
[7] = Cmax in Swiss-Webster mouse liver at 10 mg/kg, ip after 12 hrs by UPLC-MS/MS analysis; assay type: ADME, organism-based; parameters: dose 10 mg/kg, route intraperitoneal; settings: read-out: Cmax; method in brief: as §2
[8] = Cmax in Swiss-Webster mouse spleen at 10 mg/kg, ip after 12 hrs by UPLC-MS/MS analysis; assay type: ADME, organism-based; parameters: dose 10 mg/kg, route intraperitoneal; settings: read-out: Cmax; method in brief: as §2
[9] = Tmax in Swiss-Webster mouse plasma at 10 mg/kg, ip by UPLC-MS/MS analysis; assay type: ADME, organism-based; method in brief: as §1
[10] = Apparent volume of distribution in Swiss-Webster mouse plasma at 10 mg/kg, ip by UPLC-MS/MS analysis; assay type: ADME, organism-based; settings: read-out: Vz/F; method in brief: as §1
Liver [11] = assay: Half-life in mouse liver microsomes by UPLC analysis; assay type: ADME
Method in brief: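 Pooled mouse liver microsomes with NADPH were incubated and the parent compound quantified by UPLC-MS/MS. Half-life was obtained by fitting one-phase exponential decay to percent substrate remaining versus time.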

Mus musculus [12] = assay: Toxicity in BALB/c mouse assessed as induction of adverse events at 30 mg/kg/day, ip administered for 5 days; assay type: organism-based; settings: in vivo, 120 h
Method in brief: (§3)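 Female BALB/c mice were dosed ip daily for 5 days at 10 or 30 mg/kg/day and observed for adverse effects.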

Mus musculus [13] = assay: Toxicity in BALB/c mouse assessed as induction of adverse events at 10 mg/kg/day, ip administered for 5 days; assay type: organism-based; settings: in vivo, 120 h; method in brief: as §3
Leishmania donovani [14] = assay: Antileishmanial activity against Leishmania donovani infected in visceral leishmaniasis BALB/c mouse model assessed as reduction of liver parasitemia at 10 mg/kg/day, ip administered for 5 days; assay type: functional; settings: 120 h
Method in brief: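 Acute murine visceral leishmaniasis model in female BALB/c mice (6–8 weeks). […] Liver parasitemia was expressed as % inhibition versus infected controls.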

| Structure (SMILES) | EC50 (Leishmania donovani [1]) [µM] | EC50 [2] [µM] | selectivity ratio [3] | other results |
| --- | --- | --- | --- | --- |
| CNc1nc(NCCO)nc2ccccc12 | > 25 |  |  |  |
| C[C@@H]1[C@H](O)[C@@H](C)/C=C/C=C/C=C/C=C/C=C/C=C/C=C/[C@H](O[C@@H]2O[C@H](C)[C@@H](O)[C@H](N)[C@@H]2O)C[C@@H]2O[C@](O)(C[C@@H](O)C[C@@H](O)[C@H](O)CC[C@@H](O)C[C@@H](O)CC(=O)O[C@H]1C)C[C@H](O)[C@H]2C(=O)O [AMPHOTERICIN B] | 0.041 |  |  |  |
| Clc1ccc(CNc2nc(NCc3ccccc3)nc3ccccc23)cc1 | 0.82 | 4.6 | 5.6 |  |
| CC(C)Nc1nc(NC2CC2)nc2ccccc12 | 8 | > 40 | > 5 |  |
| Clc1ccc(CNc2nc(NCc3ccccc3)c3ccccc3n2)cc1 | 0.61 | 3.2 | 5.2 | AUC(0-inf) [4]: 15.7 µM·h; half-life [5]: 9.3 h; Cmax (Plasma): 1.4 µM; Cmax (Liver [6]): 25.3 µM; Cmax (Spleen): 26.6 µM; concentration at 12 h [7]: 8.51 µM; concentration at 12 h [8]: 11.4 µM; Tmax [9]: 0.5 h; Vd/F [10]: 22.3 L/kg; t1/2 (Liver [11]): 1.47 h; Activity (Mus musculus [12]): Toxic; Activity (Mus musculus [13]): Non-toxic; inhibition in vivo at 10 mg/kg/day (Leishmania donovani [14]): 12% |
| COc1ccc(CNc2nc(NCc3ccccc3)nc3ccccc23)cc1 | 2.5 | 5.2 | 2.1 |  |
| c1coc(CNc2nc(NC3CCCC3)nc3ccccc23)c1 | > 25 |  |  |  |
| c1coc(CNc2nc(NC3CCC3)nc3ccccc23)c1 | > 25 |  |  |  |
| CC(C)Nc1nc(NC2CC2)c2ccccc2n1 | 6.1 | 31 | 5.1 |  |
| COc1ccc(CNc2nc(NCc3ccc(OC)cc3)c3ccccc3n2)cc1 | 6 | 2.2 | 0.37 |  |
| c1ccc(CNc2nc(OCc3ccccc3)c3ccccc3n2)cc1 | 0.65 | 3.3 | 5.1 |  |
| Cc1ccc(CNc2nc(NCc3ccc(C)cc3)c3ccccc3n2)cc1 | 1.1 | 2.9 | 2.6 |  |
| CNc1nc(NCc2ccco2)c2ccccc2n1 | > 25 |  |  |  |
| c1ccc(CNc2nc(-c3ccccc3)c3ccccc3n2)cc1 | > 10 |  |  |  |
| Cc1ccccc1-c1nc(NCc2ccccc2)c2ccccc2n1 | > 10 |  |  |  |
| c1ccc(CNc2nc(NCc3ccccc3)c3ccccc3n2)cc1 |  | 5.5 |  |  |
| CC(C)Nc1nc(NCC2CCCO2)c2ccccc2n1 (stereo unspecified) | 8.9 | 46 | 5.2 |  |
| CNc1nc(NC(C)C)nc2ccccc12 | > 25 |  |  |  |
| Cc1ccc(CNc2nc(NCc3ccccc3)c3ccccc3n2)cc1 | 0.89 | 4.5 | 5.1 |  |

| Structure (SMILES) | EC50 (Leishmania donovani [1]) [µM] | EC50 [2] [µM] | selectivity ratio [3] | other results |
| --- | --- | --- | --- | --- |
| CC(C)Nc1nc(NCc2ccco2)c2ccccc2n1 |  | 17 |  |  |
| CCNc1nc(NC)c2ccccc2n1 | > 25 |  |  |  |
| CNc1nc(NC)c2ccccc2n1 | 7.6 | > 133 | > 17.5 |  |
| COc1ccc(CNc2nc(NCc3ccccc3)c3ccccc3n2)cc1 | 0.72 | 4.1 | 5.7 |  |
| CNc1nc(NCc2ccco2)nc2ccccc12 | 20 |  |  |  |
| CC(C)Nc1nc(NCc2ccccc2)nc2ccccc12 | 0.38 | 7.2 | 19 | AUC(0-inf) [4]: 7.14 µM·h; half-life [5]: 2.1 h; Cmax (Plasma): 2.15 µM; Cmax (Liver [6]): 20.2 µM; Cmax (Spleen): 16.5 µM; concentration at 12 h [7]: 0.54 µM; concentration at 12 h [8]: 0.18 µM; Tmax [9]: 0.25 h; Vd/F [10]: 1.15 L/kg; t1/2 (Liver [11]): 0.7 h; Activity (Mus musculus [12]): Toxic; Activity (Mus musculus [13]): Non-toxic; inhibition in vivo at 10 mg/kg/day (Leishmania donovani [14]): 23.8% |
| Cc1ccccc1-c1nc(NCc2ccccc2)nc2ccccc12 | > 10 |  |  |  |
| CC(C)Nc1nc(NCc2ccco2)nc2ccccc12 | 11 | 8.3 | 0.75 |  |
| CCCCCCCCCCCCCCCCOP(=O)([O-])OCC[N+](C)(C)C [MILTEFOSINE] |  |  |  | inhibition in vivo at 10 mg/kg/day (Leishmania donovani [14]): 93.6% |
| CC(C)Nc1nc(Nc2ccccc2)c2ccccc2n1 | 1.9 | 12 | 6.3 |  |
| CC(C)Nc1nc(NC(C)C)c2ccccc2n1 | 2.3 | > 30 | > 13 |  |
| CNc1nc(NCc2ccccc2)nc2ccccc12 |  | 15 | 100 |  |
| CNc1nc(NC2CCCC2)nc2ccccc12 | 4.4 | 39 | 8.9 |  |
| Cc1ccc(CNc2nc(NCc3ccccc3)nc3ccccc23)cc1 | 0.39 | 2.1 | 5.4 |  |
| COc1cc([C@@H]2c3cc4c(cc3[C@H](O)[C@H]3COC(=O)[C@H]23)OCO4)cc(OC)c1OC [PODOFILOX] |  | 0.021 |  |  |
| CCNc1nc(NC(C)C)nc2ccccc12 | 6.3 | > 30 | > 4.8 |  |
| c1coc(CNc2nc(NC3CCCCC3)nc3ccccc23)c1 | 4 | 5.3 | 1.3 |  |
| CC(C)Nc1nc(NCc2ccccc2)c2ccccc2n1 | 2 | 6.7 | 3.4 |  |
